We go through one compound from ChEMBL document CHEMBL4823286, “Synthesis and evaluation of novel 2,4-diaminopyrimidines bearing a sulfoxide moiety as anaplastic lymphoma kinase (ALK) inhibition agents” (Bioorg Med Chem Lett, 2021).

Experiment [1] concerns NCI-H2228. Kind of experiment: Cell cycle arrest in human NCI-H2228 cells assessed as accumulation of cells in G1 phase at 20 nM measured after 12 hrs by PI staining based flow cytometry method (reference value: 67.77%). Format: functional. The method in brief: (§1)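 NCI-H2228 cells exposed to 20 nM for 0, 12, 24 or 48 h, stained with PI and analysed by flow cytometry for G0/G1, S and G2/M fractions. Phase percentages quantified by analysis software; three independent experiments, representative run shown.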
(Flow cytometry measures light scatter and fluorescence of single cells or particles in a stream.)

The test system of experiment [2] is NCI-H2228. The experiment is described as follows: Cell cycle arrest in human NCI-H2228 cells assessed as accumulation of cells in G2/M phase at 20 nM measured after 24 hrs by PI staining based flow cytometry method (reference value: 2.23%). Format: functional. The essentials: as §1
Experiment [3] relates to NCI-H2228. Kind of experiment: Cell cycle arrest in human NCI-H2228 cells assessed as accumulation of cells in S phase at 20 nM measured after 48 hrs by PI staining based flow cytometry method (reference value: 30%). Format: functional. The method in brief: as §1
For experiment [4], the system named is NCI-H2228. The experiment is described as follows: Cell cycle arrest in human NCI-H2228 cells assessed as downregulation of CDK4 protein expression at 20 nM measured after 12 to 48 hrs by western blot assay. Format: functional, cell-based. Particulars: time 12-48 hrs. The method in brief:
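Western blot of cell-cycle regulatory proteins in NCI-H2228 cells held at 20 nM for 0, 12, 24 or 48 h. Performed three times, representative blot shown.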
A general note: A western blot detects proteins with antibodies after separation by electrophoresis.

Experiment [5] deals with NCI-H2228. Kind of experiment: Induction of apoptosis in human NCI-H2228 cells assessed as late apoptotic cells at 5 nM measured after 24 hrs by Annexin V-FITC/PI staining based flow cytometry assay (reference value: 2.02%). Format: functional. The method in brief:
(§2)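 After 24 h or 48 h exposure (5, 25, 50 nM; DMSO 0.01% control), NCI-H2228 cells were harvested, double-stained with Annexin V-FITC and PI and run on flow cytometry. Stage percentages quantified by software; three experiments, representative shown.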

The subject of experiment [6] is NCI-H2228. Kind of experiment: Induction of apoptosis in human NCI-H2228 cells assessed as necrotic cells at 5 nM measured after 24 hrs by Annexin V-FITC/PI staining based flow cytometry assay (reference value: 0.21%). Format: functional. The method in brief:
as §2

In experiment [7] the test system is NCI-H2228. Kind of experiment: Induction of apoptosis in human NCI-H2228 cells assessed as viable cells at 50 nM measured after 24 hrs by Annexin V-FITC/PI staining based flow cytometry assay (reference value: 95.6%). Format: functional. Particulars: read-out: Activity. The method in brief: as §2
The subject of experiment [8] is NCI-H2228. Kind of experiment: Induction of apoptosis in human NCI-H2228 cells assessed as early apoptotic cells at 25 nM measured after 48 hrs by Annexin V-FITC/PI staining based flow cytometry assay (reference value: 1.58%). Format: functional. The essentials:
as §2

Experiment [9] has as its system NCI-H2228. The experiment is described as follows: Induction of apoptosis in human NCI-H2228 cells assessed as late apoptotic cells at 25 nM measured after 48 hrs by Annexin V-FITC/PI staining based flow cytometry assay (reference value: 0.23%). Format: functional. The essentials: as §2
Experiment [10] has as its system NCI-H2228. The experiment is described as follows: Induction of apoptosis in human NCI-H2228 cells assessed as viable cells at 50 nM measured after 48 hrs by Annexin V-FITC/PI staining based flow cytometry assay (reference value: 95.3%). Format: functional. As to conditions: read-out: Activity. The method in brief:
as §2

Experiment [11] has as its system NCI-H2228. The experiment is described as follows: Induction of apoptosis in human NCI-H2228 cells assessed as necrotic cells at 50 nM measured after 48 hrs by Annexin V-FITC/PI staining based flow cytometry assay (reference value: 2.88%). Format: functional. The method in brief:
as §2

Experiment [12] concerns NCI-H2228. Kind of experiment: Induction of apoptosis in human NCI-H2228 cells assessed as induction of mitochondrial membrane potential collapse at 5 to 50 nM measured after 24 hrs by JC-1 probe based flourescence microscopy. Format: functional, cell-based. Particulars: dose 5-50 nM. The method in brief: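 JC-1 read of mitochondrial membrane potential: NCI-H2228 cells given 5, 25 or 50 nM, or DMSO 0.01%, for 24 h, then probe-loaded 30 min and viewed by fluorescence microscopy for red aggregate versus green monomer signal. Three experiments.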

Experiment [13] deals with NCI-H2228. Kind of experiment: Inhibition of cell migration in human NCI-H2228 cells assessed as reduction in wound closure at 25 nM measured after 12 to 24 hrs by wound healing assay based phase contrast microscopy method. Format: functional. As to conditions: time 12-24 hrs. The essentials: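 Wound-closure migration: NCI-H2228 cells kept in 1640 medium containing compound for 12 h or 24 h, photographed by phase contrast microscopy (4× objective); untreated control for comparison. Three experiments.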

The structures appear in SMILES notation. Activity calls are given as the source filed them. No cut-off for these calls is given here.

For `CCC(=O)Nc1cc(Nc2ncc(Cl)c(Nc3ccc(F)cc3[S+]([O-])CC)n2)c(OC)cc1N1CCN(C)CC1` (stereo not drawn), the Activity in the experiment with NCI-H2228 [1] was determined as 71.23%; in the experiment on NCI-H2228 [2] it was 7.16%; in the experiment on NCI-H2228 [3] it was 10.1%; in the experiment with NCI-H2228 [5] it was 7.02%; in the experiment on NCI-H2228 [6] it was 0.17%; in the experiment with NCI-H2228 [8], 19.9%. The Activity came out at 37.1% with NCI-H2228 [9] and 4.55% with NCI-H2228 [11]. The result in the experiment on NCI-H2228 [4], in the experiment on NCI-H2228 [12] and in the experiment with NCI-H2228 [13] was Active. Moreover, the viability at 0.05 µM with NCI-H2228 [7] was found to be 76.1%; in the experiment with NCI-H2228 [10], 10.1%.
